# Assay results as given in ChEMBL document CHEMBL3124817, “Design and synthesis of thiazole derivatives as potent FabH inhibitors with antibacterial activity” (Eur J Med Chem, 2014).
# Columns and labels:
# [1] = Inhibition of Escherichia coli N-terminal His-tagged FabH expressed in Escherichia coli BL21(DE3) using holo-acyl carrier protein as substrate preincubated for 1 min followed by acetyl-CoA addition measured after 25 mins by liquid scintillation counting analysis
# Outline: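 His-tagged FabH purified by Ni–NTA. Reaction: 1 nM FabH, […], 20 mM sodium phosphate pH 7.0, 0.5 mM DTT, 0.25 mM MgCl₂, 1 min preincubation. Started with 25 μM acetyl-CoA plus 0.75 μCi [³H]acetyl-CoA for 25 min. Stopped with cold TCA, protein pellet counted by liquid scintillation. Inhibitors from DMSO stock, final DMSO ≤2%; IC50 determined.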
# [2] = Cytotoxicity against human macrophages after 24 hrs by MTT assay; assay type: cell-based, Macrophage
# Outline: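 Human macrophages in DMEM with 10% FBS and antimycotic, 1.8×10^4 cells/well. Compounds at 160, 40, 10, 2.5, 0.25 μg/mL in 10% DMSO, 24 h at 37 °C under 5% CO₂. Then MTT for 4 h, formazan dissolved in DMSO, absorbance difference 570/630 nm as viability. CC50 by curve fitting; untreated cells as negative control.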
# [3] = test system: Escherichia coli; test: Antibacterial activity against Escherichia coli ATCC 35218 after 24 hrs by MTT assay; assay type: functional; conditions: ATCC 35218, 24 h
# Outline: (§1)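 Broth microdilution in sterile liquid MH medium; compounds from 1 mg/mL DMSO stock, serially diluted. Inoculum about 10^5 cfu/mL, 37 °C for 24 h. MIC read visually, then MTT (2 mg/mL in PBS pH 7.4) added for 4–5 h at room temperature. Dye extracted with acidified isopropanol for 12 h, OD at 550 nm.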
# [4] = test system: Pseudomonas aeruginosa; test: Antibacterial activity against Pseudomonas aeruginosa ATCC 13525 after 24 hrs by MTT assay; assay type: functional; conditions: ATCC 13525, 24 h; outline: as §1
# [5] = test system: Bacillus spizizenii; test: Antibacterial activity against Bacillus subtilis ATCC 6633 after 24 hrs by MTT assay; assay type: functional; conditions: ATCC 6633, 24 h; outline: as §1
# [6] = test system: Staphylococcus aureus; test: Antibacterial activity against Staphylococcus aureus ATCC 6538 after 24 hrs by MTT assay; assay type: functional; conditions: ATCC 6538, 24 h; outline: as §1
SMILES,IC50 [1] [µM],pIC50 [1],CC50 at 24 h [2] [µM],MIC [3] [µg/mL],MIC [4] [µg/mL],MIC [5] [µg/mL],MIC [6] [µg/mL]
O=C(Cc1ccc(Cl)cc1)Nc1nc(-c2ccc(Br)cc2)cs1,34.7,4.46,286,–,–,–,–
O=C(Cc1ccc(Br)cc1)Nc1nc(-c2ccc(Br)cc2)cs1,48.1,4.32,315,–,–,–,–
O=C(Cc1cccc(Cl)c1)Nc1nc(-c2ccc(Br)cc2)cs1,9.3,5.27,194,6.25,12.5,–,–
O=C(Cc1cccc(Br)c1)Nc1nc(-c2ccc(Br)cc2)cs1,5.8,5.01,220,1.56,3.13,1.56,–
COc1cccc(CC(=O)Nc2nc(-c3ccc(Br)cc3)cs2)c1,6.6,5.25,192,12.5,3.13,6.25,3.13
O=C(Nc1nc(-c2ccc(Br)cc2)cs1)c1ccccc1,> 100,–,–,–,–,–,–
O=C(Cc1cccc(Cl)c1)Nc1nc(-c2ccccc2)cs1,12.3,4.91,264,–,–,–,–
O=C(Cc1cccc(Br)c1)Nc1nc(-c2ccccc2)cs1,26.9,4.57,257,–,–,–,–
COc1cccc(CC(=O)Nc2nc(-c3ccccc3)cs2)c1,–,–,–,–,25,–,–
O=C(Cc1ccc(F)cc1)Nc1nc(-c2ccc(Br)cc2)cs1,29.3,4.53,264,–,–,–,–
O=C(Cc1ccc(F)cc1)Nc1nc(-c2ccccc2)cs1,38.4,4.42,318,–,–,–,–
O=C(Cc1ccc(Cl)cc1)Nc1nc(-c2ccccc2)cs1,41.8,4.38,357,–,–,–,–
CCOc1cccc(CC(=O)Nc2nc(-c3ccc(Br)cc3)cs2)c1,–,–,–,50,25,50,> 100
CCOc1cccc(CC(=O)Nc2nc(-c3ccccc3)cs2)c1,–,–,–,50,50,> 100,> 100
O=C(Nc1nc(-c2ccccc2)cs1)c1ccccc1,> 100,–,–,–,–,–,–
CC1(C)S[C@@H]2[C@H](NC(=O)Cc3ccccc3)C(=O)N2[C@H]1C(=O)O [PENICILLIN G],4.9,–,229,–,–,–,–
